# Tests used:
# OVCAR5 cells = test: MTS cytotoxicity assay after CuAAC reaction / GSH depletion; assay type: cell-based, human; settings: low concentration (20 μM) BSO
# Summary of the method: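 HPG-incorporated OVCAR5 cells were exposed 10 min to CuAAC reaction mixtures. They were then returned to RPMI-1640 for 24 hours before viability was read by MTS assay. For GSH depletion, cells were first held 24 hours in RPMI-1640 containing 20 μM BSO before HPG incorporation.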
# cellular GSH = test: Cellular GSH concentration by LC-ESI-MS/MS after NEM alkylation; assay type: cell-based, human; settings: OVCAR5, 20 μM BSO
# Summary of the method: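 Adherent OVCAR5 cells held in RPMI-1640 with 20 μM BSO for 24 hours before HPG incorporation. Cellular GSH was alkylated with NEM and then quantified by LC-ESI-MS/MS.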
# [1] = Cu^I-ligand dissociation constant, competition assay with bicinchoninic acid; assay type: binding; settings: read-out: Dissociation constant (KD) of Cu^I-ligand; BCA competition assay
Structure (SMILES),Cytotoxicity of GSH depletion (in words) (OVCAR5 cells),Cellular GSH concentration (cellular GSH; 24 h) [µM],Reduction of the cellular GSH level (cellular GSH; 24 hours) [%],Kd [1] [nM]
"CCCCS(=N)(=O)CCC(N)C(=O)O (stereo not shown) [BSO, buthionine sulfoximine]",No cytotoxicity,4.9 ± 0.4,99.7,
"N[C@@H](CCC(=O)N[C@@H](CS)C(=O)NCC(=O)O)C(=O)O [GSH, reduced glutathione]",,,,0.031

# From publication PMC5365239 (Chemical Science, 2016)
